The record followed here is ChEMBL document CHEMBL4033721, “Design, synthesis and evaluation of indole-2-carboxamides with pan anti-mycobacterial activity” (Bioorg Med Chem, 2017).

Values after ≈ are worked out from the molar mass of the structure shown.

Tested on in the first test: not listed separately
The test is described as follows: Antimycobacterial activity against Mycobacterium bolletii ATCC 14472 after 8 days by resazurin microtiter based colorimetric assay. Format: functional. As to conditions: Mycobacteroides abscessus, ATCC 14472, 192 h. A digest of the protocol:
(§1)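 Resazurin microtiter plate MIC, read by visual scan for growth, in Mueller Hinton II broth. Strains include clinical isolates of M. abscessus complex, M. chelonae, M. avium, M. intracellulare, M. xenopi, P. aeruginosa PAO-1 and S. aureus ATCC 25923.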
In general terms: The colour change of resazurin is a common sign of viable cells or microbes.
For the compound `Cc1cc(C)c2cc(C(=O)NC3CCC(C)CC3)[nH]c2c1` (mixture of isomers), the minimum inhibitory concentration (MIC) (commonly the lowest concentration found to suppress growth) is at most 0.06 µg/mL.

For `Cc1cc(C)c2cc(C(=O)NC3CCCCC3)[nH]c2c1`, the minimal inhibitory concentration (MIC) came to 0.25 µg/mL (≈ 0.925 µM).

Compound `CCCCCCCCNC(=O)c1cc2c(C)cc(C)cc2[nH]1` came in with an MIC above 32 µg/mL.

As to `CC(NC(=O)c1cc2ccccc2[nH]1)C12CC3CC(CC(C3)C1)C2` (stereo not drawn), the MIC was determined as 16 µg/mL (≈ 49.6 µM).

`CCC12CC3CC(C1)CC(NC(=O)c1cc4ccccc4[nH]1)(C3)C2`: the minimal inhibitory concentration (MIC) is above 32 µg/mL.

The test system of a further test is Pseudomonas aeruginosa. Put plainly: Antibacterial activity against Pseudomonas aeruginosa PAO1 after 8 days by resazurin microtiter based colorimetric assay. Format: functional. To be noted: PAO1, 192 h. A digest of the protocol: as §1
Compound `Cc1cc(C)c2cc(C(=O)NC3CCC(C)CC3)[nH]c2c1` (mixture of isomers) had an MIC above 160 µg/mL.

For a further test, the system named is Mycobacteroides chelonae. Put plainly: Antimycobacterial activity against Mycobacterium chelonae ATCC 35752 after 8 days by resazurin microtiter based colorimetric assay. Format: functional. To be noted: ATCC 35752, 192 h. A digest of the protocol: as §1
Compound `Cc1cc(C)c2cc(C(=O)NC3CCC(C)CC3)[nH]c2c1` (mixture of isomers) displayed an MIC of at most 0.06 µg/mL.

Consider `Cc1cc(C)c2cc(C(=O)NC3CCCCC3)[nH]c2c1`, for which the MIC stood at 0.25 µg/mL (≈ 0.925 µM).

In turn, `CCCCCCCCNC(=O)c1cc2c(C)cc(C)cc2[nH]1` had a minimum inhibitory concentration (MIC) above 32 µg/mL.

In the case of `CC(NC(=O)c1cc2ccccc2[nH]1)C12CC3CC(CC(C3)C1)C2` (stereo not drawn), inhibition of growth (MIC) required 2 µg/mL (≈ 6.2 µM).

In turn, `CCC12CC3CC(C1)CC(NC(=O)c1cc4ccccc4[nH]1)(C3)C2` registered an MIC above 32 µg/mL.

The subject of the next test is Staphylococcus aureus. Put plainly: Antibacterial activity against Staphylococcus aureus ATCC 25923 after 8 days by resazurin microtiter based colorimetric assay. Format: functional. As to conditions: ATCC 25923, 192 h. The essentials:
as §1
Take `Cc1cc(C)c2cc(C(=O)NC3CCC(C)CC3)[nH]c2c1` (mixture of isomers): the MIC is above 160 µg/mL.

The subject of a further test is Mycobacteroides abscessus. The test is described as follows: Bactericidal activity against Mycobacterium abscessus after 8 days by resazurin microtiter based colorimetric assay. The test is classed as functional.
Conditions: not given
The essentials: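 MBC90 found by subculturing from the MIC wells onto 7H11 agar. Value is the lowest concentration cutting CFU by 90% versus the inoculum.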
`Cc1cc(C)c2cc(C(=O)NC3CCC(C)CC3)[nH]c2c1` (mixture of isomers) displayed an MBC90 of 0.03 µg/mL.

For the next test, the system named is Mycobacterium tuberculosis. Put plainly: Antimycobacterial activity against Mycobacterium tuberculosis H37Rv MC2-6206 after 8 days by resazurin microtiter based colorimetric assay. The test is classed as functional. As to conditions: H37Rv MC2-6206, 192 h. A digest of the protocol: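 MIC was measured by resazurin microtiter colorimetric assay with visual growth scoring. Medium was 7H9-ADC–0.05% tyloxapol with 0.2% casaminoacids, 48 µg/ml pantothenate and 50 µg/ml L-leucine.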
As to `Cc1cc(C)c2cc(C(=O)NC3CCC(C)CC3)[nH]c2c1` (mixture of isomers), the MIC was found to be 0.31 µg/mL.

In the case of `Cc1cc(C)c2cc(C(=O)NC3CCCCC3)[nH]c2c1`, it took 0.625 µg/mL (≈ 2.31 µM) to inhibit growth (MIC).

Consider `CCCCCCCCNC(=O)c1cc2c(C)cc(C)cc2[nH]1`, for which the minimum inhibitory concentration (MIC) is above 20 µg/mL.

The compound `CC(NC(=O)c1cc2ccccc2[nH]1)C12CC3CC(CC(C3)C1)C2` (stereo not drawn) came in with a minimum inhibitory concentration (MIC) above 5 µg/mL.

`CCC12CC3CC(C1)CC(NC(=O)c1cc4ccccc4[nH]1)(C3)C2` displayed a minimum inhibitory concentration (MIC) of 1.25 µg/mL (≈ 3.88 µM).

A further test deals with Mycobacterium xenopi. The test is described as follows: Antimycobacterial activity against wild type Mycobacterium xenopi isolate 4042 after 8 days by resazurin microtiter based colorimetric assay. The test is classed as functional. To be noted: isolate 4042, 192 h. The essentials:
as §1
For `Cc1cc(C)c2cc(C(=O)NC3CCC(C)CC3)[nH]c2c1` (mixture of isomers), the MIC fell in the range of 0.5 to 1 µg/mL.

In turn, `Cc1cc(C)c2cc(C(=O)NC3CCCCC3)[nH]c2c1` yielded an MIC of 1 to 2 µg/mL (≈ 3.7 to 7.4 µM).

Turning to `CCCCCCCCNC(=O)c1cc2c(C)cc(C)cc2[nH]1`, the minimum inhibitory concentration (MIC) is above 32 µg/mL.

Consider `CC(NC(=O)c1cc2ccccc2[nH]1)C12CC3CC(CC(C3)C1)C2` (stereo not drawn), for which the lowest concentration to inhibit growth (MIC) was 8 µg/mL (≈ 24.8 µM).

As to `CCC12CC3CC(C1)CC(NC(=O)c1cc4ccccc4[nH]1)(C3)C2`, the MIC was in the range of 1 to 2 µg/mL (≈ 3.1 to 6.2 µM).

A further test relates to Mycobacterium avium. The test is described as follows: Antimycobacterial activity against Mycobacterium avium isolate 104 after 8 days by resazurin microtiter based colorimetric assay. The test is classed as functional. As to conditions: isolate 104, 192 h. The essentials:
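M. avium 104 MICs were read by resazurin microtiter colorimetric assay in 96-well plates, with growth scored visually, in Mueller Hinton II medium.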
`Cc1cc(C)c2cc(C(=O)NC3CCC(C)CC3)[nH]c2c1` (mixture of isomers) returned an MIC above 32 µg/mL.

As to `Cc1cc(C)c2cc(C(=O)NC3CCCCC3)[nH]c2c1`, the MIC was above 32 µg/mL.

`CCCCCCCCNC(=O)c1cc2c(C)cc(C)cc2[nH]1` displayed a minimal inhibitory concentration (MIC) above 32 µg/mL.

`CC(NC(=O)c1cc2ccccc2[nH]1)C12CC3CC(CC(C3)C1)C2` (stereo not drawn) registered a minimal inhibitory concentration (MIC) above 32 µg/mL.

In turn, `CCC12CC3CC(C1)CC(NC(=O)c1cc4ccccc4[nH]1)(C3)C2` yielded an MIC above 32 µg/mL.

The test system of a further test is Mycolicibacterium smegmatis. The test is described as follows: Antimycobacterial activity against Mycobacterium smegmatis isolate MC2 155 after 8 days by resazurin microtiter based colorimetric assay. The test is classed as functional. To be noted: str. MC2 155, 192 h.
In turn, `Cc1cc(C)c2cc(C(=O)NC3CCC(C)CC3)[nH]c2c1` (mixture of isomers) gave an MIC above 20 µg/mL.

Regarding `Cc1cc(C)c2cc(C(=O)NC3CCCCC3)[nH]c2c1`, the minimum inhibitory concentration (MIC) came to 2.5 µg/mL (≈ 9.25 µM).

Turning to `CCCCCCCCNC(=O)c1cc2c(C)cc(C)cc2[nH]1`, the minimum inhibitory concentration (MIC) is 2.5 to 5 µg/mL (≈ 8.32 to 16.6 µM).

`CC(NC(=O)c1cc2ccccc2[nH]1)C12CC3CC(CC(C3)C1)C2` (stereo not drawn) displayed an MIC above 20 µg/mL.

On to `CCC12CC3CC(C1)CC(NC(=O)c1cc4ccccc4[nH]1)(C3)C2`, for which the minimal inhibitory concentration (MIC) was above 20 µg/mL.

A further test relates to Mycobacteroides abscessus. The test is described as follows: Antimycobacterial activity against Mycobacterium abscessus isolate DCI 21 after 8 days by resazurin microtiter based colorimetric assay. The test is classed as functional. As to conditions: isolate DCI 21, 192 h. A digest of the protocol:
as §1
`Cc1cc(C)c2cc(C(=O)NC3CCC(C)CC3)[nH]c2c1` (mixture of isomers) displayed an MIC of at most 0.06 µg/mL.

The compound `Cc1cc(C)c2cc(C(=O)NC3CCCCC3)[nH]c2c1` displayed a minimal inhibitory concentration (MIC) of 0.25 µg/mL (≈ 0.925 µM).

Consider `CCCCCCCCNC(=O)c1cc2c(C)cc(C)cc2[nH]1`, for which the minimum inhibitory concentration (MIC) is above 32 µg/mL.

Compound `CC(NC(=O)c1cc2ccccc2[nH]1)C12CC3CC(CC(C3)C1)C2` (stereo not drawn) had an MIC of 16 µg/mL (≈ 49.6 µM).

`CCC12CC3CC(C1)CC(NC(=O)c1cc4ccccc4[nH]1)(C3)C2`: the minimal inhibitory concentration (MIC) is above 32 µg/mL.

Tested on in the next test: not listed separately
The test is described as follows: Antimycobacterial activity against Mycobacterium massiliense isolate CRM0019 after 8 days by resazurin microtiter based colorimetric assay. The test is classed as functional, Mycobacterium abscessus subsp. massiliense. As to conditions: Mycobacteroides abscessus, isolate CRM0019, 192 h. A digest of the protocol: as §1
Regarding `Cc1cc(C)c2cc(C(=O)NC3CCC(C)CC3)[nH]c2c1` (mixture of isomers), the MIC was at most 0.06 µg/mL.

In turn, `Cc1cc(C)c2cc(C(=O)NC3CCCCC3)[nH]c2c1` gave an MIC of 0.25 µg/mL (≈ 0.925 µM).

Regarding `CCCCCCCCNC(=O)c1cc2c(C)cc(C)cc2[nH]1`, the minimum inhibitory concentration (MIC) is above 32 µg/mL.

`CC(NC(=O)c1cc2ccccc2[nH]1)C12CC3CC(CC(C3)C1)C2` (stereo not drawn): 8 µg/mL (≈ 24.8 µM) was the least that counted as inhibitory (MIC).

Consider `CCC12CC3CC(C1)CC(NC(=O)c1cc4ccccc4[nH]1)(C3)C2`, for which the minimal inhibitory concentration (MIC) is above 32 µg/mL.

Tested on in a further test: not listed separately
Put plainly: Antimycobacterial activity against Mycobacterium massiliense isolate CIP108297 after 8 days by resazurin microtiter based colorimetric assay. Format: functional, Mycobacterium abscessus subsp. massiliense. To be noted: Mycobacteroides abscessus, isolate CIP108297, 192 h. A digest of the protocol:
as §1
In turn, `Cc1cc(C)c2cc(C(=O)NC3CCC(C)CC3)[nH]c2c1` (mixture of isomers) had an MIC of at most 0.06 µg/mL.

`Cc1cc(C)c2cc(C(=O)NC3CCCCC3)[nH]c2c1` yielded a minimum inhibitory concentration (MIC) of 0.25 µg/mL (≈ 0.925 µM).

For the compound `CCCCCCCCNC(=O)c1cc2c(C)cc(C)cc2[nH]1`, the minimal inhibitory concentration (MIC) is above 32 µg/mL.

On to `CC(NC(=O)c1cc2ccccc2[nH]1)C12CC3CC(CC(C3)C1)C2` (stereo not drawn), for which inhibition of growth (MIC) required 8 µg/mL (≈ 24.8 µM).

`CCC12CC3CC(C1)CC(NC(=O)c1cc4ccccc4[nH]1)(C3)C2` returned a minimum inhibitory concentration (MIC) above 32 µg/mL.

The test system of a further test is Mycobacterium avium-intracellulare. The test is described as follows: Antimycobacterial activity against Mycobacterium avium-intracellulare isolate 1956 after 8 days by resazurin microtiter based colorimetric assay. To be noted: isolate 1956, 192 h. Format: functional. The essentials: as §1
Take `Cc1cc(C)c2cc(C(=O)NC3CCC(C)CC3)[nH]c2c1` (mixture of isomers): the MIC is above 32 µg/mL.

Compound `Cc1cc(C)c2cc(C(=O)NC3CCCCC3)[nH]c2c1` gave a minimum inhibitory concentration (MIC) above 32 µg/mL.

`CCCCCCCCNC(=O)c1cc2c(C)cc(C)cc2[nH]1` returned an MIC above 32 µg/mL.

For the compound `CC(NC(=O)c1cc2ccccc2[nH]1)C12CC3CC(CC(C3)C1)C2` (stereo not drawn), the MIC worked out at 32 µg/mL (≈ 99.2 µM).

Take `CCC12CC3CC(C1)CC(NC(=O)c1cc4ccccc4[nH]1)(C3)C2`: the minimum inhibitory concentration (MIC) is above 32 µg/mL.

The test system of the next test is Mycobacteroides abscessus. The test is described as follows: Antimycobacterial activity against Mycobacterium abscessus ATCC 19977 after 8 days by resazurin microtiter based colorimetric assay. The test is classed as functional. As to conditions: ATCC 19977, 192 h. The essentials: as §1
As for `Cc1cc(C)c2cc(C(=O)NC3CCC(C)CC3)[nH]c2c1` (mixture of isomers), the MIC was at most 0.06 µg/mL.

`Cc1cc(C)c2cc(C(=O)NC3CCCCC3)[nH]c2c1` came in with a minimum inhibitory concentration (MIC) of 0.5 µg/mL (≈ 1.85 µM).

In the case of `CCCCCCCCNC(=O)c1cc2c(C)cc(C)cc2[nH]1`, the minimal inhibitory concentration (MIC) is above 32 µg/mL.

Take `CC(NC(=O)c1cc2ccccc2[nH]1)C12CC3CC(CC(C3)C1)C2` (stereo not drawn): the minimal inhibitory concentration (MIC) worked out at 16 µg/mL (≈ 49.6 µM).

With `CCC12CC3CC(C1)CC(NC(=O)c1cc4ccccc4[nH]1)(C3)C2`, the MIC was above 32 µg/mL.
